Source: ChEMBL document CHEMBL1143122, “Novel analogs of D-e-MAPP and B13. Part 1: synthesis and evaluation as potential anticancer agents” (Bioorg Med Chem, 2008)

Key:
NCI-H460 = experiment: Antiproliferative activity against human NCI-H460 cells after 48 hrs; type: functional; details: NCI-H460, 48 h
Summary of the method: (§1)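 NCI 60-cell screen. Cells were grown in RPMI 1640 with 5% FBS and 2 mM L-glutamine, then plated at 5,000–40,000 cells/well according to doubling time and preincubated for 24 h at 37 °C in 5% CO2. Compounds were dissolved in DMSO at 400× the top final concentration and tested at five 10-fold dilutions from 10−4 to 10−8 M for 48 h. Growth was read spectrophotometrically; GI50 is 50% net protein reduction.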

[1] = Antiproliferative activity against human NCI-ADR-RES cells after 48 hrs; type: functional; summary of the method: as §1
U-251 = experiment: Antiproliferative activity against human U251 cells after 48 hrs; type: functional; details: U-251, 48 h
Summary of the method: (§2)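 NCI 60-cell-line screen. Lines grown in RPMI 1640 with 5% fetal bovine serum and 2 mM L-glutamine, plated at 5,000–40,000 cells/well according to doubling time, left 24 h at 37 °C in 5% CO2. Drug stocks in DMSO at 400-fold the top final concentration. Five 10-fold dilutions, 10−4 to 10−8 M, incubated 48 h. Growth read spectrophotometrically as net protein; GI50 taken as 50% reduction.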

NCI-H226 = experiment: Antiproliferative activity against human NCI-H226 cells after 48 hrs; type: functional; details: NCI-H226, 48 h; summary of the method: as §1
SN12C = experiment: Antiproliferative activity against human SN12C cells after 48 hrs; type: functional; summary of the method: as §1
UO-31 = experiment: Antiproliferative activity against human UO31 cells after 48 hrs; type: functional; details: UO-31, 48 h; summary of the method: as §2
M14 = experiment: Antiproliferative activity against human M14 cells after 48 hrs; type: functional; details: M14, 48 h; summary of the method: as §1
LOX IMVI = experiment: Antiproliferative activity against human LOXIMVI cells after 48 hrs; type: functional; summary of the method: as §1
SK-OV-3 = experiment: Antiproliferative activity against human SKOV3 cells after 48 hrs; type: functional; details: SK-OV-3, 48 h; summary of the method: as §1
SF-268 = experiment: Antiproliferative activity against human SF268 cells after 48 hrs; type: functional; details: SF-268, 48 h; summary of the method: as §1
IGROV-1 = experiment: Antiproliferative activity against human IGROV1 cells after 48 hrs; type: functional; details: IGROV-1, 48 h; summary of the method: as §1
SF-539 = experiment: Antiproliferative activity against human SF539 cells after 48 hrs; type: functional; details: SF-539, 48 h; summary of the method: as §1
OVCAR-5 = experiment: Antiproliferative activity against human OVCAR5 cells after 48 hrs; type: functional; details: OVCAR-5, 48 h; summary of the method: as §1
MCF7 = experiment: Antiproliferative activity against human MCF7 cells after 48 hrs; type: functional, cell-based; details: MCF7, 48 h
[2] = Antiproliferative activity against human HL60(TB) cells after 48 hrs; type: functional, HL-60(TB); details: HL-60, 48 h
Summary of the method: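 NCI 60-line panel screen: cells grown in RPMI 1640 with 5% fetal bovine serum and 2 mM L-glutamine, plated at 5,000–40,000 cells/well by doubling time, and preincubated 24 h at 37 °C in 5% CO2. Drugs were solubilised in DMSO at 400-fold the final maximum and tested at five 10-fold dilutions from 10−4 to 10−8 M for 48 h. Net protein was read spectrophotometrically, and the concentration giving 50% reduction was reported as log10 GI50.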

NCI-H23 = experiment: Antiproliferative activity against human NCI-H23 cells after 48 hrs; type: functional; details: NCI-H23, 48 h; summary of the method: as §1
A549 = experiment: Antiproliferative activity against human A549 cells after 48 hrs; type: functional; details: A549, 48 h; summary of the method: as §1
HCT-15 = experiment: Antiproliferative activity against human HCT15 cells after 48 hrs; type: functional; details: Homo sapiens, HCT-15, 48 h; summary of the method: as §1
MDA-MB-435 = experiment: Antiproliferative activity against human MDA-MB-435 cells after 48 hrs; type: functional; details: Homo sapiens, MDA-MB-435, 48 h; summary of the method: as §1
COLO 205 = experiment: Antiproliferative activity against human COLO205 cells after 48 hrs; type: functional; details: COLO 205, 48 h; summary of the method: as §1
ACHN = experiment: Antiproliferative activity against human ACHN cells after 48 hrs; type: functional; summary of the method: as §1
OVCAR-4 = experiment: Antiproliferative activity against human OVCAR4 cells after 48 hrs; type: functional; details: OVCAR-4, 48 h; summary of the method: as §1
OVCAR-8 = experiment: Antiproliferative activity against human OVCAR8 cells after 48 hrs; type: functional; details: OVCAR-8, 48 h; summary of the method: as §1
OVCAR-3 = experiment: Antiproliferative activity against human OVCAR-3 cells after 48 hrs; type: functional; details: OVCAR-3, 48 h; summary of the method: as §1
SNB-19 = experiment: Antiproliferative activity against human SNB19 cells after 48 hrs; type: functional; details: SNB-19, 48 h; summary of the method: as §1
HCT-116 = experiment: Antiproliferative activity against human HCT116 cells after 48 hrs; type: functional; details: HCT-116, 48 h; summary of the method: as §1
HCC 2998 = experiment: Antiproliferative activity against human HCC2998 cells after 48 hrs; type: functional; details: HCC 2998, 48 h; summary of the method: as §1
RXF 393 = experiment: Antiproliferative activity against human RXF393 cells after 48 hrs; type: functional; details: RXF 393, 48 h; summary of the method: as §1
[3] = read-out: Log LC50 (the source's name) (converted)

## C[C@H](NC(=O)CCCCCCCCCCCCCCC[n+]1ccccc1)[C@H](O)c1ccccc1.[Br-]
NCI-H460
  GI50: 2.82 µM
NCI-H460; [3]
  CC50: 41.7 µM
NCI-H460; read-out: Log TGI (converted)
  TGI: 13.2 µM
[1]
  GI50: > 100 µM
  LC50: > 100 µM
[1]; read-out: Log TGI (converted)
  TGI: > 100 µM
U-251
  GI50: 2.95 µM
U-251; [3]
  CC50: 38.9 µM
U-251; read-out: Log TGI (converted)
  TGI: 13.8 µM
NCI-H226
  GI50: 6.46 µM
NCI-H226; [3]
  CC50: 89.1 µM
NCI-H226; read-out: Log TGI (converted)
  TGI: 26.9 µM
SN12C
  GI50: 3.47 µM
  LC50 (50% net cell kill): 47.9 µM
SN12C; read-out: Log TGI (converted)
  TGI: 14.8 µM
UO-31
  GI50: 28.8 µM
  LC50: > 100 µM
UO-31; read-out: Log TGI (converted)
  TGI: 95.5 µM
M14
  GI50: 6.31 µM
  LC50: 46.8 µM
M14; read-out: Log TGI (converted)
  TGI: 19.5 µM
LOX IMVI
  GI50: 4.07 µM
  LC50: 44.7 µM
LOX IMVI; read-out: Log TGI (converted)
  TGI: 14.8 µM
SK-OV-3
  GI50: 3.31 µM
SK-OV-3; [3]
  CC50: 35.5 µM
SK-OV-3; read-out: Log TGI (converted)
  TGI: 12 µM
SF-268
  GI50: 3.24 µM
  LC50: 43.7 µM
SF-268; read-out: Log TGI (converted)
  TGI: 13.2 µM
IGROV-1
  GI50: 3.16 µM
  LC50: 57.5 µM
IGROV-1; read-out: Log TGI (converted)
  TGI: 15.8 µM
SF-539
  GI50: 3.39 µM
  LC50: 39.8 µM
SF-539; read-out: Log TGI (converted)
  TGI: 14.1 µM
OVCAR-5
  GI50: 11 µM
OVCAR-5; [3]
  CC50: 51.3 µM
OVCAR-5; read-out: Log TGI (converted)
  TGI: 24 µM
MCF7
  GI50: 1.48 µM
  LC50: 20.9 µM
MCF7; read-out: Log TGI (converted)
  TGI: 4.79 µM
[2]
  GI50: 1.48 µM
  LC50: 31.6 µM
[2]; read-out: Log TGI (converted)
  TGI: 4.37 µM
NCI-H23
  GI50: 2.95 µM
NCI-H23; [3]
  CC50: 49 µM
NCI-H23; read-out: Log TGI (converted)
  TGI: 15.5 µM
A549
  GI50: 5.13 µM
A549; [3]
  CC50: 67.6 µM
A549; read-out: Log TGI (converted)
  TGI: 21.9 µM
HCT-15
  GI50: 57.5 µM
  LC50: > 100 µM
HCT-15; read-out: Log TGI (converted)
  TGI: > 100 µM
MDA-MB-435
  GI50: 2.63 µM
  LC50: 25.7 µM
MDA-MB-435; read-out: Log TGI (converted)
  TGI: 7.24 µM
COLO 205
  GI50: 1.05 µM
COLO 205; [3]
  CC50: 31.6 µM
COLO 205; read-out: Log TGI (converted)
  TGI: 4.9 µM
ACHN
  GI50: 21.9 µM
ACHN; [3]
  CC50: 91.2 µM
ACHN; read-out: Log TGI (converted)
  TGI: 44.7 µM
OVCAR-4
  GI50: 1.66 µM
  LC50: 42.7 µM
OVCAR-4; read-out: Log TGI (converted)
  TGI: 12.3 µM
OVCAR-8
  GI50: 3.89 µM
OVCAR-8; [3]
  CC50: > 100 µM
OVCAR-8; read-out: Log TGI (converted)
  TGI: 22.9 µM
OVCAR-3
  GI50: 1.32 µM
  LC50: 26.3 µM
OVCAR-3; read-out: Log TGI (converted)
  TGI: 6.46 µM
SNB-19
  GI50: 3.09 µM
SNB-19; [3]
  CC50: 38 µM
SNB-19; read-out: Log TGI (converted)
  TGI: 13.2 µM
HCT-116
  GI50: 3.47 µM
  LC50: 38.9 µM
HCT-116; read-out: Log TGI (converted)
  TGI: 14.8 µM
HCC 2998
  GI50: 1.55 µM
HCC 2998; [3]
  CC50: 30.9 µM
HCC 2998; read-out: Log TGI (converted)
  TGI: 7.41 µM
RXF 393
  GI50: 12 µM
RXF 393; [3]
  CC50: 74.1 µM
RXF 393; read-out: Log TGI (converted)
  TGI: 29.5 µM
